Entries after “also recorded” stand apart in the source; their conditions may differ.
Columns and labels:
[1] = tested on: VIPR2; assay: PathHunter β-arrestin; format: cell-based; conditions: 6 μM
Outline: (§1)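 β-Arrestin recruitment to GPCR read by β-galactosidase fragment complementation and chemiluminescence. Agonist: % = 100 × (test − vehicle)/(max control ligand − vehicle), hit at >30% and RLU > baseline + 3 SD. Antagonist, against EC80 agonist: % inhibition = 100 × (1 − (test − vehicle)/(EC80 − vehicle)), hit at >35% and RLU < EC80 − 3 SD.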

[2] = tested on: TLR1; assay: western blot, JJ012 cells; format: cell-based, human; conditions: vs untreated control, overnight incubation
Outline: (§2)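 JJ012 cells seeded at 1×10^6 cells/ml in 6-well clusters and incubated overnight at 37°C, 5% CO2 with or without test compound. Lysed with protease inhibitor (1:100) and centrifuged at 15,000 × g, 4°C. Protein loaded at 20 μg/lane with reducing agent, run on polyacrylamide gel, transferred to PVDF, probed with rabbit anti-TLR primaries and HRP-linked secondaries.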

[3] = tested on: GPR109A; assay: PathHunter β-arrestin; format: cell-based; conditions: antagonist mode, 6 μM
Outline: (§3)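 Vendor-run (DiscoveRx) PathHunter enzyme fragment complementation. β-Arrestin carries the EA fragment and the receptor carries ED; recruitment restores β-gal activity, read by chemiluminescence (RLU). Agonist % activity = vehicle-subtracted RLU relative to max control ligand (gpcrMAX) or to vehicle (orphanMAX). Antagonist % inhibition = 100% × (1 − vehicle-subtracted sample RLU / vehicle-subtracted EC80 agonist control RLU).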

[4] = tested on: TACR1; assay: PathHunter β-arrestin; format: cell-based; conditions: 6 μM
Outline: as §1

[5] = tested on: MC4R; assay: PathHunter β-arrestin; format: cell-based; conditions: 6 μM
Outline: as §3

[6] = tested on: ADRB2; assay: PathHunter β-arrestin; format: cell-based; conditions: 6 μM
Outline: (§4)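 β-Arrestin recruitment assay: the enzyme acceptor is fused to β-arrestin and the ED fragment to the GPCR. Recruitment restores β-galactosidase, read by chemiluminescence. % activity = 100% × (test − vehicle)/(max control ligand − vehicle). % inhibition = 100% × (1 − (test − vehicle)/(EC80 control − vehicle)). An agonist hit needs >30% activity and RLU > baseline + 3×SD. An antagonist hit needs >35% inhibition and RLU < EC80 RLU − 3×SD.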

[7] = tested on: PTAFR; assay: PathHunter β-arrestin; format: cell-based; conditions: 6 μM
Outline: as §1

[8] = tested on: CCR7; assay: PathHunter β-arrestin; format: cell-based; conditions: 6 μM
Outline: (§5)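 Engineered cells express the receptor fused to one β-galactosidase fragment (ED) and β-arrestin fused to the complementing fragment (EA). Receptor activation recruits β-arrestin, which restores enzyme activity, and this is read by chemiluminescence (RLU). Agonist % activity is 100% × (test − vehicle)/(maximal control ligand − vehicle). Antagonist mode is challenged with an EC80 control agonist, and % inhibition is 100% × (1 − (test − vehicle)/(EC80 − vehicle)). Hits require >30% activity or >35% inhibition, plus a 3×SD RLU margin.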

[9] = tested on: nuclear receptor; assay: PathHunter NHR assays, nhrMAX panel, antagonist mode; format: cell-based; conditions: summary of Table IV
Outline: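 Enzyme fragment complementation: NHR nuclear recruitment of a co-activator peptide fusion restores β-galactosidase, read by chemiluminescence. Test compound preincubated 1 h before agonist challenge. % inhibition = 100 × (1 − (test − vehicle RLU)/(EC80 control − vehicle RLU)). Hit requires >35% inhibition and mean RLU below EC80 RLU − 3 × EC80 SD.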

[10] = ref [61]; cited from earlier work
[11] = tested on: OPRK1; assay: PathHunter β-arrestin; format: cell-based; conditions: antagonist mode, 6 μM
Outline: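 GPCR-ED fusion and β-arrestin-EA fusion; arrestin recruitment restores β-galactosidase, read by chemiluminescence. Antagonist mode uses EC80 agonist challenge. % inhibition = 100 × (1 − (test − vehicle RLU)/(EC80 control − vehicle RLU)). Hit requires >35% inhibition and mean RLU below EC80 RLU − 3 × EC80 SD.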

[12] = tested on: TICAM2 (TRAM); assay: western blot, JJ012 cells; format: cell-based, human; conditions: vs untreated control, overnight incubation
[13] = tested on: CNR2; assay: PathHunter β-arrestin; format: cell-based; conditions: 6 μM
Outline: as §5

[14] = tested on: GLP2R; assay: PathHunter β-arrestin; format: cell-based; conditions: agonist mode, 6 μM
Outline: as §3

[15] = tested on: HTR2A; assay: PathHunter β-arrestin; format: cell-based; conditions: 6 μM
Outline: as §3

[16] = tested on: PTHR1; assay: PathHunter β-arrestin; format: cell-based; conditions: 6 μM
Outline: as §1

[17] = tested on: NPBWR2; assay: PathHunter β-arrestin; format: cell-based; conditions: 6 μM
Outline: as §3

[18] = tested on: CXCR2; assay: PathHunter β-arrestin; format: cell-based; conditions: 6 μM
Outline: as §5

[19] = tested on: TLR5; assay: western blot, JJ012 cells; format: cell-based, human; conditions: vs untreated control, overnight incubation
[20] = tested on: CALCRL-RAMP1; assay: PathHunter β-arrestin; format: cell-based; conditions: antagonist mode, 6 μM
Outline: as §4

[21] = tested on: TLR2; assay: western blot, JJ012 cells; format: cell-based, human; conditions: vs untreated control, overnight incubation
Outline: as §2

[22] = tested on: CALCR; assay: PathHunter β-arrestin; format: cell-based; conditions: 6 μM
Outline: as §4

[23] = tested on: EDG3; assay: PathHunter β-arrestin; format: cell-based; conditions: antagonist mode, 6 μM
Outline: as §5

[24] = tested on: DRD3; assay: PathHunter β-arrestin; format: cell-based; conditions: 6 μM
Outline: as §5

[25] = tested on: ADCYAP1R1; assay: PathHunter β-arrestin; format: cell-based; conditions: 6 μM
Outline: as §4

[26] = tested on: nuclear receptor; assay: PathHunter NHR assays, nhrMAX panel, agonist mode; format: cell-based; conditions: summary of Table IV
Outline: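 Enzyme fragment complementation: a ligand-activated NHR moves to the nucleus and recruits a steroid receptor co-activator peptide fusion, restoring β-galactosidase, read by chemiluminescence. Agonist interaction measured over 6 h. Hit requires >30% activity and mean RLU above baseline RLU + 3 × baseline SD.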

[27] = tested on: MC5R; assay: PathHunter β-arrestin; format: cell-based; conditions: 6 μM
Outline: as §3

[28] = tested on: LHCGR; assay: PathHunter β-arrestin; format: cell-based; conditions: antagonist mode, 6 μM
Outline: as §3

Proline rich polypeptide 1 [PRP-1]
% Activity ([1]; agonist mode): 1% | % Inhibition ([1]; antagonist mode): −3% | protein expression [2]: strong upregulation; also recorded: upregulated protein expression of TLR1 and TLR2 in dose-dependent manner | % Inhibition [3]: −4% | % Activity ([4]; agonist mode): 1% | % Inhibition ([4]; antagonist mode): −2% | % Activity ([5]; agonist mode): −1% | % Inhibition ([5]; antagonist mode): −6% | % Activity ([6]; agonist mode): 3% | % Inhibition ([6]; antagonist mode): −3% | % Activity ([7]; agonist mode): 1% | % Inhibition ([7]; antagonist mode): −8% | % Activity ([8]; agonist mode): 1% | % Inhibition ([8]; antagonist mode): −2% | nuclear receptor antagonism [9]: neither that this peptide was agonist for orphan receptors (Table III) or agonist/antagonist for nuclear receptor | antibacterial properties [10]: antibacterial properties | % Inhibition [11]: −12% | protein expression [12]: upregulated in dose-dependent manner | % Activity ([13]; agonist mode): −2% | % Inhibition ([13]; antagonist mode): 5% | % Activity [14]: 1% | % Activity ([15]; agonist mode): 1% | % Inhibition ([15]; antagonist mode): −5% | % Activity ([16]; agonist mode): 1% | % Inhibition ([16]; antagonist mode): −2% | % Activity ([17]; agonist mode): 1% | % Inhibition ([17]; antagonist mode): −3% | % Activity ([18]; agonist mode): 1% | % Inhibition ([18]; antagonist mode): −3% | protein expression [19]: PRP-1 did not have any effect | % Inhibition [20]: 4% | protein expression [21]: strong upregulation; also recorded: upregulated protein expression of TLR1 and TLR2 in dose-dependent manner | % Activity ([22]; agonist mode): 1% | % Inhibition ([22]; antagonist mode): 1% | % Inhibition [23]: 1% | % Activity ([24]; agonist mode): 2% | % Inhibition ([24]; antagonist mode): −15% | % Activity ([25]; agonist mode): 1% | % Inhibition ([25]; antagonist mode): −6% | nuclear receptor agonism [26]: neither that this peptide was agonist for orphan receptors (Table III) or agonist/antagonist for nuclear receptor | % Activity ([27]; agonist mode): 2% | % Inhibition ([27]; antagonist mode): −5% | % Inhibition [28]: −15%
